Data set [1] can be described thus: Antioxidant activity assessed as inhibition of AAPH-induced lipid peroxidation in liposomes measured as Trolox equivalent antioxidant capacity. In kind it is functional. The note with it: Liposome. The method in brief: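 Egg phosphatidylcholine LUVs (0.80 mM final) holding a radical-sensitive fluorescent probe were mixed with polyphenol (1.50, 7.50, 15.00 µM final; 1.5% ethanol) and shaken 10 min at 37 °C. Peroxidation was then started with 15.00 mM AAPH. Fluorescence (ex 360/40, em 460/40 nm) was read at 37 °C for 3 h. TEAC = (AUC compound − AUC control)/(AUC Trolox − AUC control). Run in duplicate.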

Data set [2] relates to Radical scavenging activity. The data set can be described thus: Antioxidant activity assessed as ratio of IC50 for Trolox to compound for DPPH radical scavenging activity by TEAC assay. In kind it is functional. The method in brief:
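DPPH• (180 µL) received 20 µL ethanolic compound, six concentrations of 1.5 × 10^-5 to 15 × 10^-5 M, prepared in duplicate and assayed in quadruplicate. Absorbance was read every minute for 10 min, then every 5 min for 50 min; ethanol blank = 100% radical. 60-min data were fitted by second-degree polynomial through 100%. TEAC = Trolox IC50 / compound concentration giving 50% bleaching.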
In general terms: The DPPH test is a chemical assay of radical scavenging.

Data set [3] is described as follows: Redox potential at pH 7.3 by differential pulse and cyclic voltametry. Format: physicochemical. The method in brief:
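Glassy carbon working electrode, potentials vs Ag/AgCl. 0.1 mM compound (diluted from 10 mM ethanol stock) in pH 7.3 phosphate supporting electrolyte, made from 0.2 M K2HPO4 and KH2PO4. Differential pulse voltammetry was run at 5 mV s^-1. Cyclic voltammetry was run at 50 mV s^-1, with scan rates of 10–100 mV s^-1 also examined.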

Data set [4] in a line: Antioxidant activity assessed as ratio of IC50 for Trolox to compound for ABTS radical scavenging activity after 5 mins by TEAC assay. Format: functional. A digest of the protocol:
(§1)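 Six ethanolic compound solutions (1.5 × 10^-5 to 15 × 10^-5 M) were made in duplicate, and 20 µL of each was added to 180 µL ABTS•+ in quadruplicate. Absorbance was read every 5 min over 20 min; ethanol blank = 100% radical. Radical % against concentration at 5 or 20 min was fitted by second-degree polynomial through 100%. TEAC = Trolox IC50 / compound concentration giving 50% bleaching.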

The nature of data set [5]: Antioxidant activity assessed as ratio of IC50 for Trolox to compound for ABTS radical scavenging activity after 20 mins by TEAC assay. Format: functional. The method in brief:
as §1

For the molecule `O=C(O)/C=C/c1ccc(O)c(O)c1` [CAFFEIC ACID], in data set [1], the Ratio amounted to 2.23. Moreover, the results for the Ratio IC50 in data set [2], in data set [4] and in data set [5] were 1.29, 1.14 and 1.27, respectively. In data set [3], this molecule displayed a Redox potential of 0.183 V.

Turning to `CCCCCCNC(=O)/C=C/c1ccc(O)c(O)c1` [CAFFEOYLHEXYLAMIDE], the Ratio in data set [1] was 2.41. Besides, the Ratio IC50 in data set [2] came to 1.11; in data set [4], 1.04; in data set [5], 1.05. The same molecule showed a Redox potential in data set [3] of 0.162 V.

Turning to `O=C(O)CCc1ccc(O)c(O)c1` [DIHYDROCAFFEIC ACID], the Ratio in data set [1] amounted to 1.75. The figures for the Ratio IC50 in data set [2], in data set [4] and in data set [5] were 2.05, 1.16 and 1.41, respectively. This molecule also displayed a Redox potential in data set [3] of 0.139 V.

For the molecule `COc1cc(CCC(=O)O)ccc1O` [DIHYDROFERULIC ACID], the Ratio in data set [1] worked out at 0.22. Moreover, the Redox potential in data set [3] is 0.41 V.

For the molecule `COc1cc(/C=C/C(=O)O)ccc1O` [FERULATE], the Ratio in data set [1] was found to be 0.79. The Redox potential in data set [3] came to 0.35 V.

Consider `CCCCCCNC(=O)/C=C/c1ccc(O)c(OC)c1` [FERULOYLHEXYLAMIDE], for which, in data set [1], the Ratio stood at 1.22. In data set [3], this molecule had a Redox potential of 0.322 V.

With `CCCCCCOC(=O)/C=C/c1ccc(O)c(O)c1` [HEXYLCAFFEATE], in data set [1], the Ratio came out at 3.55. Moreover, the Ratio IC50 in data set [2] is 0.97; in data set [4], 0.91; in data set [5] it was 0.93. In data set [3], this molecule had a Redox potential of 0.175 V.

Turning to `CCCCCCOC(=O)/C=C/c1ccc(O)c(OC)c1` [HEXYLFERULATE], the Ratio in data set [1] is 1.13. Also, the Redox potential in data set [3] is reported as 0.328 V.

For `CCCCCCOC(=O)CCc1ccc(O)c(O)c1` [HEXYLHYDROCAFFEATE], in data set [1], the Ratio is 3.49. Further, the Ratio IC50 in data set [2] came out at 0.99; in data set [4], 0.96; in data set [5], 0.96. The Redox potential in data set [3] was determined as 0.125 V.

As for `CCCCCCOC(=O)CCc1ccc(O)c(OC)c1` [HEXYLHYDROFERULATE], the Ratio in data set [1] is 0.57. For the same molecule, the Redox potential in data set [3] turned out to be 0.434 V.

Consider `CCCCCCNC(=O)CCc1ccc(O)c(O)c1` [HYDROCAFFEOYLHEXYLAMIDE], for which the Ratio in data set [1] was 2.08. Moreover, the Ratio IC50 in data set [2] is 1; in data set [4], 1.01; in data set [5], 1.02. In data set [3], this molecule had a Redox potential of 0.125 V.

Turning to `CCCCCCNC(=O)CCc1ccc(O)c(OC)c1` [HYDROFERULOYLHEXYLAMIDE], the Ratio in data set [1] turned out to be 0.68. The molecule also showed a Redox potential in data set [3] of 0.388 V.

The values are drawn from ChEMBL document CHEMBL1212871, “Lipophilic phenolic antioxidants: correlation between antioxidant profile, partition coefficients and redox properties” (Bioorg Med Chem, 2010).
